CASP6 VEID inh = inhibitors of human caspase-6. AID 686996. actives 0.53% (n = 350,000). inhibition, % at 12.5 µM. purified caspase-6, Z-VEID-R110 cleavage fluorescence. P55212;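 active = mean inhibition across replicates at least about 35%, with every replicate also reaching that limit, limit read from the data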;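 also: 0% = median of neutral control wells and 100% = no fluorescence left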
TDP2 inh = blocks human TDP2 phosphodiesterase activity; O95551; recombinant TDP2, T5PNP hydrolysis, p-nitrophenol absorbance 415 nm; inhibition, % at 12.8 µM; actives 0.34% (n = 370,000); AID 720702;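 active = inhibition above the mean of all tested compounds plus 3 SD, set per campaign, cut at about 25% in these data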;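 also: 0% = DMSO with enzyme and 100% = buffer with substrate but no TDP2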
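Assay system: Recombinant human TDP2 | Quantity: 120 nM TDP2 per well | Incubation: 2 h at 37 °C | Signal: Epi absorbance | Evaluation: Percent inhibition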
MBD2 DNA inh = MBD2-methylated oligo binding inhibition; TR-FRET, MBD2 binding to methylated oligonucleotide; inhibition, % at 4.4 µM; actives 0.31% (n = 370,000); AID 686964; in the data active = inhibition above about 13%
LEDGF integ inh = blocks HIV-1 LEDGF/p75-dependent DNA integration | TR-FRET IN-LEDGF/p75 DNA integration, Eu/Cy5 | inhibition, % at 3.7 µM | actives 0.64% (n = 370,000) | AID 743269;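 active = inhibition above the screen-wide mean plus 3 SD, cut at about 13% in these data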;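 also: signal is the Cy5 over europium emission ratio at 671 and 618 nm; 0% = plate median of compound wells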
UHRF1 MBD2 ctr = human UHRF1 methylated DNA binding inhibitors; AID 687016; inhibition, % at 4.4 µM; UHRF1 binding to methylated oligo, TR-FRET; actives 0.75% (n = 370,000); Q96T88; in the data active = inhibition above about 21%;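 also: UHRF1 SRA domain binding a hemimethylated CpG hairpin DNA probe; 0% = median of test compound wells and 100% = reference inhibitor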
Target sequence (Q96T88 whole entry, looked up, the tested form may be a part): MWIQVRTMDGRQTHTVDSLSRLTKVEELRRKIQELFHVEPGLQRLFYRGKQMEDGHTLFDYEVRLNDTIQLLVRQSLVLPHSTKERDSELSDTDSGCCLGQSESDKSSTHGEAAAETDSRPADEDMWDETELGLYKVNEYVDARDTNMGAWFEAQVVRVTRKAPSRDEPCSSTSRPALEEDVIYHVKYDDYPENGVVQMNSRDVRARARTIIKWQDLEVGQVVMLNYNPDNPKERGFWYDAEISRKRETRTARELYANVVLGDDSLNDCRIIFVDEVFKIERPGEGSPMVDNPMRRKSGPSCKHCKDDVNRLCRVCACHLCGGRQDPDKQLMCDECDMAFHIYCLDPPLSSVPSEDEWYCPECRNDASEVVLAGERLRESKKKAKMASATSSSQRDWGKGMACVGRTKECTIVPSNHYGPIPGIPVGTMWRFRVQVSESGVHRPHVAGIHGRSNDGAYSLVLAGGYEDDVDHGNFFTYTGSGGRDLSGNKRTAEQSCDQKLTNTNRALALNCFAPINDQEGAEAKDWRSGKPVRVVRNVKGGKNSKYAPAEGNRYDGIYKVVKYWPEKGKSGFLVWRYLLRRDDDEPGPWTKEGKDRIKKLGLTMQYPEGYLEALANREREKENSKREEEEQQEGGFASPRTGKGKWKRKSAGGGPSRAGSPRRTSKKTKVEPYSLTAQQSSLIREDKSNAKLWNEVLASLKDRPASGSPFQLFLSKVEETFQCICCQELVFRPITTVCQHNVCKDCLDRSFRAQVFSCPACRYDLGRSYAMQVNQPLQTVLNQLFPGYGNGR
NSD2 inh = blocks human histone methyltransferase NSD2 | O96028 | NSD2 peptide methylation, AlphaScreen, 120 min | AID 743445 | actives 0.54% (n = 310,000) | inhibition, % at 12.5 µM; in the data active = inhibition above about 50%
UHRF1 DNA bind = UHRF1 methyl-oligo binding inhibition as MBD2 counter-screen; shares compounds with MBD2 DNA inh; UHRF1 binding to methylated oligonucleotide, TR-FRET; inhibition, % at 4.4 µM; actives 25% (n = 1,000); in the data active = inhibition above about 21%;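 also: UHRF1 SRA domain binding a labeled hemimethylated CpG hairpin DNA; 0% = vehicle only and 100% = reference inhibitor with vehicle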
MBD2 DBD conf = MBD2-DBD methyl-DNA binding inhibition, TR-FRET confirmation; shares compounds with MBD2 DNA inh; TR-FRET MBD2-DBD binding to methylated oligonucleotide; inhibition, % at 4.4 µM; actives 26% (n = 1,000); AID 720531
TDP2 inh conf = human TDP2 inhibition, confirmation; recombinant human TDP2, absorbance read-out; inhibition, % at 12.8 µM; actives 22% (n = 1,100); shares compounds with TDP2 inh; AID 743263; in the data active = inhibition above about 25%;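 also: 0% = vehicle with enzyme and 100% = no enzyme buffer only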
IN multimer up = HIV-1 integrase multimerization activation, counter-screen; shares compounds with LEDGF integ inh; TR-FRET HIV-1 integrase multimerization, biochemical; activation, % at 7.7 µM; actives 17% (n = 2,000); AID 1053131; in the data active = activation above about 8.9%
TRFRET interf = optically interferes with TR-FRET readout in LEDGF counter-screen; 2,000 tested, under 10 active; TR-FRET optical interference counterscreen, HIV-1 IN multimerization; inhibition, % at 7.7 µM; shares compounds with LEDGF integ inh; AID 1053135;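 active = inhibition above the mean over all tested compounds plus 3 SD, which no compound reached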;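 also: 0% = integrase with antibodies and DMSO and 100% = antibodies without integrase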
IN-LEDGF confirm = confirmation of HIV-1 LEDGF/p75-dependent integration inhibitors; TR-FRET LEDGF/p75-dependent HIV-1 integration, biochemical; inhibition, % at 3.7 µM; actives 36% (n = 2,000); shares compounds with LEDGF integ inh
AlphaScreen art = interferes with AlphaScreen signal, flagging NSD2 false positives; shares compounds with NSD2 inh; actives 9.4% (n = 1,500); AlphaScreen artifact counterscreen, preloaded methylated H4 peptide; AC35, µM (series often up to 10 µM), without a hit: top-dose activity change, negative = signal loss; call rule not given here
An asterisk follows results filed as active; . = no result shown. An excerpt weighted towards active compounds, which were near 1.8% of everything screened. Rule as the data show it, unless noted: active = inhibition above about 14%; inactive = the rest.

SMILES	CASP6 VEID inh	TDP2 inh	MBD2 DNA inh	LEDGF integ inh	UHRF1 MBD2 ctr	NSD2 inh	TDP2 inh conf	others
Nc1c(Br)cc2c3c(cccc13)-c1ccccc1-2	15	64*	6	6	12	15	17
O=C(CN1CCOCC1)c1ccc(Br)cc1	2	11	-6	6	1	-2	.
COc1ccc(-c2ccc([C@H]3[C@@H](CO)N4CCCCN(C(=O)Cc5ccncc5)C[C@H]34)cc2)cc1	3	.	.	.	.	.	.
O=C(Cc1ccccn1)N1CC2(C1)[C@@H](c1ccccc1)[C@@H](CO)N2Cc1ccccn1	0	.	.	.	.	.	.
O=C(CN1CCOCC1)c1cccc2ccccc12	.	25*	-7	2	2	1	16
COC(=O)[C@H]1[C@H](CO)[C@H]2Cn3c(ccc(-c4ccncc4)c3=O)[C@@H]1N2S(=O)(=O)c1ccccc1F	1	.	.	.	.	.	.
COC(=O)[C@H]1[C@H](CO)[C@H]2Cn3c(ccc(C4=CCCCC4)c3=O)[C@@H]1N2Cc1cccnc1	-3	.	.	.	.	.	.
COc1ccc(C#Cc2ccc([C@H]3[C@H]4CN(C(=O)Cc5ccncc5)CCCCN4[C@H]3CO)cc2)cc1	0	.	.	.	.	.	.
CCCCn1c(N)c(C(=O)OCCOC)c2nc3ccccc3nc21	0	7	-6	4	0	20	.
CC(C)OCCCNC(=O)c1c(N)n(CC2CCCO2)c2nc3ccccc3nc12 (centres undefined)	55*	82*	6	29*	10	99*	7	IN multimer up=0;TRFRET interf=-1;IN-LEDGF confirm=8
COCCCn1c(N)c(C(=O)NCCC(C)C)c2nc3ccccc3nc21	.	41*	3	8	7	109*	0	AlphaScreen art=5%
CCn1cc(C=C2C(=O)NC(=O)NC2=O)c2ccccc21	0	28*	1	-1	-8	-2	7
CCCCn1c(NS(=O)(=O)c2ccc(C)cc2)c(C(=O)OCC)c2nc3ccccc3nc21	-1	71*	0	32*	13	2	36*	IN multimer up=1;TRFRET interf=-4;IN-LEDGF confirm=11
Nc1c(C(=O)NCCCc2ccccc2)c2nc3ccccc3nc2n1Cc1cccs1	.	60*	1	26*	10	20	2	IN multimer up=-2;TRFRET interf=8;IN-LEDGF confirm=-3
O=C1NC(=S)NC(=O)C1=Cc1cccn1-c1ccc(O)cc1	88*	-3	14*	33*	32*	.	.	UHRF1 DNA bind=41*;MBD2 DBD conf=24*;IN multimer up=10*;TRFRET interf=-50;IN-LEDGF confirm=73*
COC(=O)C(O)(c1c[nH]c2ccccc12)C(F)(F)F (centres undefined)	.	6	0	-2	-2	-1	.
O=C(NC1CCCCC1)Oc1cc2oc(=O)sc2cc1Cl	14	29*	8	0	6	67*	12
CCCCn1c(NC(=O)c2ccco2)c(C(=O)OCC)c2nc3ccccc3nc21	.	79*	10	30*	17	175*	76*	IN multimer up=-2;TRFRET interf=6;IN-LEDGF confirm=62*;AlphaScreen art=2%
CCC(=Nc1ccccc1N)c1c(O)[nH]c(=O)[nH]c1=O	3	25*	-4	1	-7	3	13
N#Cc1cccc(-c2ccc([C@H]3[C@H](CO)N4CCCCN(C(=O)Cc5ccccc5)C[C@@H]34)cc2)c1	0	.	.	.	.	.	.
O=c1[nH]c(=S)[nH]c(O)c1/C=C1/C=c2ccccc2=N1	7	4	-6	-1	-3	1	.
O=C(Cc1cccnc1)N1CCCCN2[C@H](C1)[C@@H](c1ccc(/C=C/c3ccccc3)cc1)[C@@H]2CO	-6	.	.	.	.	.	.
O=c1nc(/C=C/c2ccc(Cl)cc2Cl)cc(C(F)(F)F)[nH]1	7	29*	-4	2	0	7	18
COC(=O)[C@H]1[C@H](CO)[C@H]2Cn3c(cccc3=O)[C@@H]1N2C(=O)C1CCCC1	-10	.	.	.	.	.	.
Cc1cccc2c1=NC(=O)/C(=C/c1c(O)[nH]c(=O)[nH]c1=O)C=2	.	32*	-6	1	-10	3	38*
SMILES	CASP6 VEID inh	TDP2 inh	MBD2 DNA inh	LEDGF integ inh	UHRF1 MBD2 ctr	NSD2 inh	TDP2 inh conf	others
COC(=O)[C@H]1[C@H](CO)[C@H]2Cn3c(ccc(-c4ccccc4F)c3=O)[C@@H]1N2C(=O)C1CC1	0	.	.	.	.	.	.
COc1ccc(OCC#CCN2CCNCC2)cc1	-5	31*	-2	2	0	-2	2
CCCN1[C@@H]2Cn3c(ccc(-c4cccc(OC)c4)c3=O)[C@H]1[C@@H](C(=O)OC)[C@@H]2CO	0	.	.	.	.	.	.
COc1ccc(OCC#CCN2CCCCCC2)cc1	-109	10	2	0	7	2	.
COc1cc2c(cc1OC)-c1c(OC)c(OC)cc3c1C(C2)N(C)CC3 (centres undefined)	69*	52*	13	20*	34*	.	60*	IN multimer up=2;TRFRET interf=-8;IN-LEDGF confirm=11
O=c1[nH]c(=O)n(-c2cccc(F)c2)c(O)c1/C=C1\C=Nc2ccccc21	.	32*	12	5	22*	10	14
COC(=O)C(O)(c1c(C)[nH]n(-c2ccccc2)c1=O)C(F)(F)F (centres undefined)	.	27*	-8	26*	-1	.	44*	IN multimer up=1;TRFRET interf=-4;IN-LEDGF confirm=12
CCCCn1c(N)c(C(=O)NCc2cccs2)c2nc3ccccc3nc21	.	12	-2	2	-7	43	.
CC(C)N1C(=O)/C(=C/C=C/c2ccco2)C(=O)N(Cc2ccco2)C1=O	.	2	19*	69*	50*	107*	.	UHRF1 DNA bind=19;MBD2 DBD conf=11;IN multimer up=-1;TRFRET interf=3;IN-LEDGF confirm=51*;AlphaScreen art=8.5µM*
COC(=O)[C@@H]1[C@@H](CO)[C@@H]2Cn3c(ccc(-c4ccncc4)c3=O)[C@H]1N2S(=O)(=O)c1ccccc1F	-1	.	.	.	.	.	.
